In brackets after ≈: the same amount, converted by molar mass.
Assays:
Streptococcus viridans = test: Antibacterial activity against Streptococcus viridans after 24 hrs by broth microdilution method; type: functional; conditions: Streptococcus viridans, 24 h; read-out: MIC
Method in brief: (§1)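 Clinical isolates. Each dilution received 100 μl of 0.5 McFarland fresh culture. Solvent (DMSO), growth and standard controls were included. Tubes were incubated at 37 °C for 24 h. MIC is the highest dilution showing no turbidity. Tests were run in triplicate, with at least two repetitions.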

Proteus mirabilis = test: Antibacterial activity against Proteus mirabilis after 24 hrs by broth microdilution method; type: functional; conditions: Proteus mirabilis, 24 h; read-out: MIC; method in brief: as §1
Escherichia coli = test: Antibacterial activity against Escherichia coli after 24 hrs by broth microdilution method; type: functional; conditions: Escherichia coli, 24 h; read-out: MIC; method in brief: as §1
Klebsiella pneumoniae = test: Antibacterial activity against Klebsiella pneumoniae after 24 hrs by broth microdilution method; type: functional; conditions: Klebsiella pneumoniae, 24 h; read-out: MIC; method in brief: as §1
Coxsackievirus B4 [1] = test: Antiviral activity against Human coxsackievirus B4 infected in human HeLa cells assessed as protection from virus-induced cytopathogenicity after 2 days by MTT assay; type: functional, organism-based; conditions: Enterovirus B, 48 h
Vero [2] = test: Cytotoxicity against PIV 3 infected african green monkey Vero cells by trypan blue exclusion method; type: cell-based; conditions: chlorocebus sabaeus, vero
Method in brief: (§2)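 Uninfected confluent cultures were run in parallel with the infected cultures. Medium was replaced by 1 ml maintenance medium with serial compound concentrations; cell controls received no compound. Cultures were incubated at 37 °C. After 2 and 7 days, compound was withdrawn and viability was determined by trypan blue exclusion.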

[3] = system: Respiratory syncytial virus; test: Antiviral activity against Respiratory syncytial virus infected in human HeLa cells assessed as protection from virus-induced cytopathogenicity after 4 days by MTT assay; type: functional, organism-based; conditions: 96 h
HEL [4] = test: Cytotoxicity against VSV infected HEL cells by trypan blue exclusion method; type: cell-based; conditions: human, hel; method in brief: as §2
HeLa [5] = test: Cytotoxicity against Human coxsackievirus B4 infected human HeLa cells by trypan blue exclusion method; type: cell-based; conditions: hela; method in brief: as §2
Felid alphaherpesvirus 1 = test: Antiviral activity against Feline herpesvirus infected in cat CRFK cells assessed as protection from virus-induced cytopathogenicity by MTT assay; type: functional, organism-based; conditions: Felid alphaherpesvirus 1, CRFK
HeLa [6] = test: Cytotoxicity against Respiratory syncytial virus infected human HeLa cells by trypan blue exclusion method; type: cell-based; conditions: hela; method in brief: as §2
Sindbis virus = test: Antiviral activity against Sindbis virus infected in african green monkey Vero cells assessed as protection from virus-induced cytopathogenicity after 2 to 3 days by MTT assay; type: functional, organism-based
[7] = system: Vesicular stomatitis virus; test: Antiviral activity against VSV infected in HEL cells assessed as protection from virus-induced cytopathogenicity after 1 to 2 days by MTT assay; type: functional, organism-based
Human alphaherpesvirus 2 = test: Antiviral activity against Herpes simplex virus 2 G infected in HEL cells assessed as protection from virus-induced cytopathogenicity after 2 to 3 days by MTT assay; type: functional, organism-based; conditions: Human alphaherpesvirus 2, strain G
[8] = Cytotoxicity against HIV2 ROD infected human MT4 cells by MTT assay; type: cell-based; conditions: MT4 cells infected with HIV-2 ROD
Method in brief: (§3)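 MT-4 cells (3 × 10^4 per well) were cultured in microdilution trays with various concentrations of compound, then incubated 5 days at 37 °C, and viable cell number was read by MTT.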

MDCK = test: Cytotoxicity against Influenza B virus infected MDCK cells by trypan blue exclusion method; type: cell-based, Canis lupus familiaris; conditions: dog
HeLa [9] = test: Cytotoxicity against VSV infected human HeLa cells by trypan blue exclusion method; type: cell-based; conditions: hela; method in brief: as §2
HEL [10] = test: Cytotoxicity against acyclovir-sensitive Herpes simplex virus 1 KOS infected HEL cells by trypan blue exclusion method; type: cell-based; conditions: human; method in brief: as §2
Influenza A virus [11] = test: Antiviral activity against Influenza A virus H1N1 infected in MDCK cells assessed as protection from virus-induced cytopathogenicity after 6 to 7 days by MTT assay; type: functional, organism-based
Human alphaherpesvirus 1 [12] = test: Antiviral activity against Herpes simplex virus 1 KOS infected in HEL cells assessed as protection from virus-induced cytopathogenicity after 2 to 3 days by MTT assay; type: functional, organism-based; conditions: Human alphaherpesvirus 1, KOS
HEL [13] = test: Cytotoxicity against Herpes simplex virus 2 G infected HEL cells by trypan blue exclusion method; type: cell-based; conditions: human, hel; method in brief: as §2
[14] = Cytotoxicity against HIV1 3B-infected human MT4 cells by MTT assay; type: cell-based; conditions: MT4 cells infected with HIV-1 3B; method in brief: as §3
Influenza B virus = test: Antiviral activity against Influenza B virus infected in MDCK cells assessed as protection from virus-induced cytopathogenicity after 6 to 7 days by MTT assay; type: functional, organism-based
[15] = Cytotoxicity against Feline herpesvirus infected cat CRFK cells by trypan blue exclusion method; type: cell-based, Felis catus; conditions: crfk; method in brief: as §2
Human alphaherpesvirus 1 [16] = test: Antiviral activity against acyclovir-sensitive Herpes simplex virus 1 KOS infected in HEL cells assessed as protection from virus-induced cytopathogenicity after 2 to 3 days by MTT assay; type: functional, organism-based; conditions: Human alphaherpesvirus 1, KOS
Vero [17] = test: Cytotoxicity against Sindbis virus infected african green monkey Vero cells by trypan blue exclusion method; type: cell-based; conditions: chlorocebus sabaeus, vero; method in brief: as §2
HEL [18] = test: Cytotoxicity against Vaccinia virus infected HEL cells by trypan blue exclusion method; type: cell-based; conditions: human, hel; method in brief: as §2
[19] = system: Human immunodeficiency virus 1; test: Antiviral activity against HIV1 3B-infected in human MT4 cells assessed as protection from virus-induced cytopathogenicity after 5 days by MTT assay; type: functional, organism-based; conditions: Human immunodeficiency virus 1, 3B, MT4, 120 h
Method in brief: (§4)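 MT-4 cells at 3 × 10^4 per well were infected with HIV (IIIB or ROD) at 50% cell culture infective doses. Graded compound concentrations were added immediately after infection. Plates were incubated for 5 days at 37 °C and viable cells were counted by MTT.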

[20] = system: Mammalian orthoreovirus 1; test: Antiviral activity against Reovirus 1 infected in african green monkey Vero cells assessed as protection from virus-induced cytopathogenicity after 6 to 7 days by MTT assay; type: functional, organism-based; conditions: Mammalian orthoreovirus 1, Vero
HEL [21] = test: Cytotoxicity against Herpes simplex virus 1 KOS infected HEL cells by trypan blue exclusion method; type: cell-based; conditions: human, hel; method in brief: as §2
Influenza A virus [22] = test: Antiviral activity against Influenza A virus H3N2 infected in MDCK cells assessed as protection from virus-induced cytopathogenicity after 6 to 7 days by MTT assay; type: functional, organism-based
Coxsackievirus B4 [23] = test: Antiviral activity against Human coxsackievirus B4 infected in african green monkey Vero cells assessed as protection from virus-induced cytopathogenicity after 2 days by MTT assay; type: functional, organism-based; conditions: Enterovirus B, 48 h
Human respirovirus 3 = test: Antiviral activity against PIV 3 infected in african green monkey Vero cells assessed as protection from virus-induced cytopathogenicity after 6 to 7 days by MTT assay; type: functional, organism-based; conditions: Human respirovirus 3, Vero
[24] = system: Vesicular stomatitis virus; test: Antiviral activity against VSV infected in human HeLa cells assessed as protection from virus-induced cytopathogenicity after 1 to 2 days by MTT assay; type: functional, organism-based
Vero [25] = test: Cytotoxicity against Human coxsackievirus B4 infected african green monkey Vero cells by trypan blue exclusion method; type: cell-based; conditions: chlorocebus sabaeus, vero; method in brief: as §2
Vero [26] = test: Cytotoxicity against Reovirus 1 infected african green monkey Vero cells by trypan blue exclusion method; type: cell-based; conditions: chlorocebus sabaeus, vero; method in brief: as §2
Feline coronavirus = test: Antiviral activity against Feline coronavirus infected in cat CRFK cells assessed as protection from virus-induced cytopathogenicity by MTT assay; type: functional, organism-based; conditions: Alphacoronavirus 1, CRFK
Punta Toro virus = test: Antiviral activity against Punta Toro virus infected in african green monkey Vero cells assessed as protection from virus-induced cytopathogenicity by MTT assay; type: functional, organism-based
[27] = system: Human immunodeficiency virus 2; test: Antiviral activity against HIV2 ROD infected in human MT4 cells assessed as protection from virus-induced cytopathogenicity after 5 days by MTT assay; type: functional, organism-based; conditions: Human immunodeficiency virus 2, ISOLATE ROD, MT4, 120 h; method in brief: as §4

Structure (SMILES) | MIC (Streptococcus viridans) [µM] | MIC (Proteus mirabilis) [µM] | MIC (Escherichia coli) [µM] | MIC (Klebsiella pneumoniae) [µM] | EC50 [3] [nM] | EC50 (Sindbis virus) [nM] | EC50 [7] [nM] | EC50 (Human alphaherpesvirus 2) [nM] | CC50 [8] [nM] | EC50 (Influenza A virus [11]) [nM] | CC50 [14] [nM] | EC50 (Influenza B virus) [nM] | IC50 [19] [nM] | EC50 [20] [nM] | EC50 (Influenza A virus [22]) [nM] | EC50 (Human respirovirus 3) [nM] | EC50 [24] [nM] | EC50 (Feline coronavirus) [nM] | EC50 (Punta Toro virus) [nM] | IC50 [27] [nM] | further results
CC1(C)S[C@@H]2[C@H](NC(=O)[C@H](N)c3ccccc3)C(=O)N2[C@H]1C(=O)O [AMPICILLIN TRIHYDRATE] | > 2.47 | 1.23 | 1.23 | 0.6 | – | – | – | – | – | – | – | – | – | – | – | – | – | – | – | – | –
COc1cc(/C=C/C(=O)CC(=O)/C=C/c2ccc(OC(=O)CCC(NC(=O)c3ccc(NCc4cnc5nc(N)[nH]c(=O)c5n4)cc3)C(=O)O)c(OC)c2)ccc1OC(=O)CCC(NC(=O)c1ccc(NCc2cnc3nc(N)[nH]c(=O)c3n2)cc1)C(=O)O (configuration not stated) | 0.27 (≈ 0.328 µg/mL) | 0.54 (≈ 0.656 µg/mL) | 0.27 (≈ 0.328 µg/mL) | 0.27 (≈ 0.328 µg/mL) | > 82 | > 82 | > 82 | > 82 | > 46 | > 82 | > 36 | > 82 | 36 | > 82 | > 82 | > 82 | > 82 | > 30 | > 82 | 46 | EC50 (Coxsackievirus B4 [1]): > 82 nM; CC50 (Vero [2]): > 82 nM; CC50 (HEL [4]): > 82 nM; CC50 (HeLa [5]): > 82 nM; EC50 (Felid alphaherpesvirus 1): > 30 nM; CC50 (HeLa [6]): > 82 nM; CC50 (MDCK): 82 nM; CC50 (HeLa [9]): > 82 nM; CC50 (HEL [10]): > 82 nM; EC50 (Human alphaherpesvirus 1 [12]): > 82 nM; CC50 (HEL [13]): > 82 nM; CC50 [15]: 11 nM; EC50 (Human alphaherpesvirus 1 [16]): > 82 nM; CC50 (Vero [17]): > 82 nM; CC50 (HEL [18]): > 82 nM; CC50 (HEL [21]): > 82 nM; EC50 (Coxsackievirus B4 [23]): > 82 nM; CC50 (Vero [25]): > 82 nM; CC50 (Vero [26]): > 82 nM
CCCCCCCCCCCCCCCC(=O)Oc1ccc(/C=C/C(=O)CC(=O)/C=C/c2ccc(OC(=O)CCCCCCCCCCCCCCC)c(OC)c2)cc1OC | – | 0.53 (≈ 0.448 µg/mL) | 0.53 (≈ 0.448 µg/mL) | 0.53 (≈ 0.448 µg/mL) | – | – | – | – | – | – | – | – | – | – | – | – | – | – | – | – | –
CCCCCCCCCC(=O)Oc1ccc(/C=C/C(=O)CC(=O)/C=C/c2ccc(OC(=O)CCCCCCCCC)c(OC)c2)cc1OC | – | – | – | – | > 147 | > 147 | > 147 | > 147 | > 79 | > 147 | > 81 | > 147 | 81 | > 147 | > 147 | > 147 | 147 | > 29 | > 147 | 79 | –
